These results are taken from ChEMBL document CHEMBL1147606, “Synthesis and cytotoxicity of hydrophobic esters of podophyllotoxins” (Bioorg Med Chem Lett, 2004).

What all share (format): functional, cell-based
One assay has as its system P388. Briefly: In vitro cytotoxicity against the P-388 (from DBA/2 mouse) neoplastic cell line. Put shortly: (§1)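 In vitro assay adapted from Bergeron's method. P-388 was grown as a suspension culture of a mouse lymphoid neoplasm. A-549, HT-29 and MEL-28 were grown as monolayer cultures. Dose–response curves were constructed, and IC50 values (nM) were calculated from them.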

The next assay deals with A549. Briefly: In vitro cytotoxicity against the A-549 (human lung carcinoma) neoplastic cell line.
Another assay concerns HT-29. Briefly: In vitro cytotoxicity against the HT-29 (human colon carcinoma) neoplastic cell line. Summed up:
as §1

A further assay has as its system SK-MEL-28. Briefly: In vitro cytotoxicity against MEL-28 (human malign melanoma) neoplastic cell line. Summed up:
as §1

Regarding `COc1cc([C@@H]2c3cc4c(cc3[C@@H](OC(=O)/C=C/c3ccccc3)[C@H]3COC(=O)[C@H]23)OCO4)cc(OC)c1OC`, the IC50 with P388 (Mus musculus, P388) is 184 nM; in the assay with A549 (Homo sapiens, A549), 184 nM; in the assay with HT-29 (Homo sapiens, HT-29), 184 nM; with SK-MEL-28 (Homo sapiens, SK-MEL-28), 184 nM.

For the molecule `C=CC(=O)O[C@H]1c2cc3c(cc2[C@@H](c2cc(OC)c(OC)c(OC)c2)[C@@H]2C(=O)OC[C@@H]21)OCO3`, the IC50 in the assay with P388 (Mus musculus, P388) came to 55 nM; in the assay with A549 (Homo sapiens, A549), 53 nM; in the assay with HT-29 (Homo sapiens, HT-29), 55 nM; in the assay with SK-MEL-28 (Homo sapiens, SK-MEL-28) it was 53 nM.

Take `COc1cc([C@@H]2c3cc4c(cc3[C@H](OC(=O)C3CC5C=CC3C5)[C@H]3COC(=O)[C@H]23)OCO4)cc(OC)c1OC` (some centres undefined): the IC50 with P388 (p388), with A549 (a549), in the assay with HT-29 (ht-29) and with SK-MEL-28 (sk-mel-28) was 468 nM in each case.

On to `COc1cc([C@@H]2c3cc4c(cc3[C@@H](OC(=O)c3ccccc3)[C@H]3COC(=O)[C@H]23)OCO4)cc(OC)c1OC`, for which the IC50 worked out at 24 nM in the assay with P388 (Mus musculus, P388); 48 nM in the assay on A549 (Homo sapiens, A549); 48 nM in the assay with HT-29 (Homo sapiens, HT-29); 48 nM in the assay on SK-MEL-28 (Homo sapiens, SK-MEL-28).

In the case of `COc1cc([C@@H]2c3cc4c(cc3[C@@H](OC(=O)Cc3ccccc3)[C@H]3COC(=O)[C@H]23)OCO4)cc(OC)c1OC`, the IC50 worked out at 47 nM in the assay with P388 (Mus musculus, P388); 94 nM in the assay on A549 (Homo sapiens, A549); 94 nM in the assay with HT-29 (Homo sapiens, HT-29); 94 nM with SK-MEL-28 (Homo sapiens, SK-MEL-28).

For the molecule `COc1cc([C@@H]2c3cc4c(cc3C(OC(=O)C3CC5C=CC3C5)[C@H]3COC(=O)C23)OCO4)cc(OC)c1OC` (single isomer, unassigned), the IC50 is 5 nM in the assay with P388 (p388), 4 nM in the assay with A549 (a549), 4 nM with HT-29 (ht-29) and 4 nM with SK-MEL-28 (sk-mel-28).

In the case of `C=CC(=O)O[C@@H]1c2cc3c(cc2[C@@H](c2cc(OC)c(OC)c(OC)c2)[C@@H]2C(=O)OC[C@@H]21)OCO3`, the IC50 in the assay on P388 (Mus musculus, P388) was determined as 21 nM; in the assay with A549 (Homo sapiens, A549) it was 21 nM; with HT-29 (Homo sapiens, HT-29), 21 nM; with SK-MEL-28 (Homo sapiens, SK-MEL-28), 21 nM.

`C=CC(=O)O[C@@H]1c2cc3c(cc2[C@@H](c2cc(OC)c(OC)c(OC)c2)[C@H]2C(=O)OC[C@@H]21)OCO3`: the IC50 with P388 (Mus musculus, P388) was determined as 213 nM; in the assay with A549 (Homo sapiens, A549), 213 nM; with HT-29 (Homo sapiens, HT-29) it was 213 nM; in the assay with SK-MEL-28 (Homo sapiens, SK-MEL-28), 213 nM.

For `COc1cc([C@@H]2c3cc4c(cc3[C@H](O)[C@H]3COC(=O)[C@H]23)OCO4)cc(OC)c1OC` [PODOFILOX], the IC50 in the assay with P388 (Mus musculus, P388) was 2900 nM; with A549 (Homo sapiens, A549), 2900 nM; in the assay on HT-29 (Homo sapiens, HT-29), 2900 nM.

Consider `COc1cc([C@@H]2c3cc4c(cc3[C@@H](OC(=O)CC3CC5CCC3C5)[C@H]3COC(=O)[C@H]23)OCO4)cc(OC)c1OC` (some centres undefined), for which the IC50 in the assay with P388 (Mus musculus, P388) is 454 nM; in the assay on A549 (Homo sapiens, A549), 454 nM; in the assay on HT-29 (Homo sapiens, HT-29), 454 nM; in the assay with SK-MEL-28 (Homo sapiens, SK-MEL-28) it was 454 nM.

Consider `COc1cc([C@@H]2c3cc4c(cc3[C@H](OC(=O)C3CC5C=CC3C5)[C@H]3COC(=O)[C@@H]23)OCO4)cc(OC)c1OC` (some centres undefined), for which the IC50 in the assay with P388 (Mus musculus, P388) stood at 19 nM; in the assay with A549 (Homo sapiens, A549) it was 19 nM; in the assay with HT-29 (Homo sapiens, HT-29), 19 nM; in the assay on SK-MEL-28 (Homo sapiens, SK-MEL-28) it was 19 nM.

For `COc1cc([C@@H]2c3cc4c(cc3[C@@H](OC(=O)C3CC5C=CC3C5)[C@H]3COC(=O)[C@H]23)OCO4)cc(OC)c1OC` (some centres undefined), the IC50 in the assay on P388 (Mus musculus, P388) was determined as 1120 nM; in the assay on A549 (Homo sapiens, A549), 1120 nM; with HT-29 (Homo sapiens, HT-29), 1120 nM; with SK-MEL-28 (Homo sapiens, SK-MEL-28), 1120 nM.

Consider `CCCCCCC(=O)O[C@@H]1c2cc3c(cc2[C@@H](c2cc(OC)c(OC)c(OC)c2)[C@H]2C(=O)OC[C@@H]21)OCO3`, for which the IC50 worked out at 190 nM in the assay with P388 (Mus musculus, P388); 190 nM in the assay on A549 (Homo sapiens, A549); 190 nM in the assay on HT-29 (Homo sapiens, HT-29); 190 nM in the assay on SK-MEL-28 (Homo sapiens, SK-MEL-28).

Turning to `COc1cc([C@@H]2c3cc4c(cc3[C@@H](O)[C@H]3COC(=O)[C@H]23)OCO4)cc(OC)c1OC` [EPIPODOPHYLLOTOXIN], the IC50 turned out to be 6000 nM with P388 (Mus musculus, P388); 6000 nM in the assay with A549 (Homo sapiens, A549); 6000 nM in the assay with HT-29 (Homo sapiens, HT-29).

Consider `C=CC(=O)O[C@H]1c2cc3c(cc2[C@@H](c2cc(OC)c(OC)c(OC)c2)[C@H]2C(=O)OC[C@@H]21)OCO3`, for which the half-maximal inhibitory concentration (IC50) with P388 (Mus musculus, P388) is 213 nM; with A549 (Homo sapiens, A549), 213 nM; with HT-29 (Homo sapiens, HT-29), 213 nM; with SK-MEL-28 (Homo sapiens, SK-MEL-28), 213 nM.

Consider `COc1cc([C@@H]2c3cc4c(cc3[C@H](OC(=O)c3ccccc3)[C@H]3COC(=O)[C@H]23)OCO4)cc(OC)c1OC`, for which the IC50 came to 1930 nM with P388 (Mus musculus, P388); 1930 nM in the assay with A549 (Homo sapiens, A549); 1930 nM in the assay on HT-29 (Homo sapiens, HT-29); 1930 nM in the assay with SK-MEL-28 (Homo sapiens, SK-MEL-28).

On to `COc1cc([C@@H]2c3cc4c(cc3[C@H](O)[C@H]3COC(=O)[C@@H]23)OCO4)cc(OC)c1OC` [AXL-1717], for which the IC50 in the assay with P388 (Mus musculus, P388) is 60 nM; in the assay on A549 (Homo sapiens, A549), 60 nM; in the assay with HT-29 (Homo sapiens, HT-29), 60 nM.

Consider `COc1cc([C@@H]2c3cc4c(cc3[C@@H](O)[C@H]3COC(=O)[C@@H]23)OCO4)cc(OC)c1OC`, for which the IC50 in the assay on P388 (Mus musculus, P388) came to 12 nM; in the assay with A549 (Homo sapiens, A549), 12 nM; with HT-29 (Homo sapiens, HT-29), 24 nM.

Consider `COc1cc([C@@H]2c3cc4c(cc3[C@@H](O[C@@H]3O[C@@H]5CO[C@@H](C)O[C@H]5[C@H](O)[C@H]3O)[C@H]3COC(=O)[C@H]23)OCO4)cc(OC)c1O` [ETOPOSIDE], for which the IC50 came out at 170 nM with P388 (Mus musculus, P388); 1700 nM in the assay on HT-29 (Homo sapiens, HT-29); 850 nM in the assay with SK-MEL-28 (Homo sapiens, SK-MEL-28).

With `COc1cc([C@@H]2c3cc4c(cc3[C@H](OC(=O)Cc3ccccc3)[C@H]3COC(=O)[C@H]23)OCO4)cc(OC)c1OC`, the IC50 in the assay on P388 (Mus musculus, P388) worked out at 188 nM; in the assay on A549 (Homo sapiens, A549), 188 nM; with HT-29 (Homo sapiens, HT-29) it was 188 nM; in the assay on SK-MEL-28 (Homo sapiens, SK-MEL-28) it was 188 nM.

On to `COc1cc([C@@H]2c3cc4c(cc3[C@H](OC(=O)/C=C/c3ccccc3)[C@H]3COC(=O)[C@H]23)OCO4)cc(OC)c1OC`, for which the IC50 in the assay on P388 (Mus musculus, P388) is 4590 nM; with A549 (Homo sapiens, A549), 9180 nM; with HT-29 (Homo sapiens, HT-29), 9180 nM; in the assay with SK-MEL-28 (Homo sapiens, SK-MEL-28) it was 9180 nM.

What is called IC50 is the midpoint of a concentration-inhibition curve. A lower IC50 goes with greater potency.
